Test results as given in ChEMBL document CHEMBL1153988 (J Med Chem, 2009).
Active and inactive are the calls of the source. The rule behind the calls is not given here.

Legend:
Mus musculus [1] = assay: Anticonvulsant activity in CF1 albino mouse assessed as protection against maximal electroshock-induced seizures at 150 mg/kg, ip after 0.5 hrs; assay type: functional, organism-based; set-up: dose 150 mg/kg
Procedure, shortened: (§1)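 Adult male CF no. 1 albino mice (18-25 g). Test compound suspended in 0.5% methylcellulose and given intraperitoneally at 0.01 mL/g body weight. Maximal electroshock challenge at the stated time. Read-out is the number of animals protected over the number tested; neurotoxicity is scored in parallel.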

Mus musculus [2] = assay: Anticonvulsant activity in ip dosed CF1 albino mouse assessed as protection against scMet-induced seizures; assay type: functional
Procedure, shortened: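 Adult male CF no. 1 albino mice (18-25 g) dosed ip with compound suspended in 0.5% methylcellulose (0.01 mL/g body weight). Seizures were induced by subcutaneous pentylenetetrazol, given as a 0.85% solution in 0.9% saline. ED50 was found by varying the dose to give 3-4 points between 0% and 100% protection, then probit analysis with 95% confidence intervals.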

Mus musculus [3] = assay: Anticonvulsant activity in CF1 albino mouse assessed as protection against maximal electroshock-induced seizures at 400 mg/kg, ip; assay type: functional, organism-based; set-up: dose 400 mg/kg; procedure, shortened: as §1
Mus musculus [4] = assay: Anticonvulsant activity in CF1 albino mouse assessed as protection against maximal electroshock-induced seizures at 60 mg/kg, ip; assay type: functional, organism-based; set-up: dose 60 mg/kg; procedure, shortened: as §1
Mus musculus [5] = species: Mus musculus; assay: Protective index, ratio of TD50 for CF1 albino mouse to ED50 for scMet-induced CF1 albino seizure mouse model; assay type: functional
Procedure, shortened: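 Ratio of TD50 to ED50 (MES or scMet) in male CF no. 1 mice (18-25 g) given ip doses in 0.5% methylcellulose. TD50 comes from minimal motor impairment: the dose was varied until four points lay between no impairment and all animals impaired. Both TD50 and ED50 were derived by probit analysis with 95% confidence intervals.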

Rattus norvegicus [6] = assay: Anticonvulsant activity in albino Sprague-Dawley rat assessed as protection against maximal electroshock-induced seizures at 50 mg/kg, po after 1 hr; assay type: functional
Procedure, shortened: (§2)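 Adult male Sprague-Dawley albino rats (100-150 g) dosed orally with compound suspended in 0.5% methylcellulose (0.04 mL per 10 g). Maximal electroshock challenge at the stated time. Protection is scored in 25% steps as the fraction of animals protected, with neurotoxicity recorded in parallel.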

Rattus norvegicus [7] = assay: Anticonvulsant activity in albino Sprague-Dawley rat assessed as protection against maximal electroshock-induced seizures at 50 mg/kg, po after 15 mins; assay type: functional; procedure, shortened: as §2
Mus musculus [8] = assay: Anticonvulsant activity in CF1 albino mouse assessed as protection against maximal electroshock-induced seizures at 300 mg/kg, ip after 0.5 hrs; assay type: functional, organism-based; set-up: dose 300 mg/kg; procedure, shortened: as §1
Mus musculus [9] = assay: Neurotoxicity in CF1 albino mouse at 100 mg/kg, ip after 0.5 hrs; assay type: toxicity, organism-based; set-up: dose 100 mg/kg, route intraperitoneal; conditions: in vivo
Procedure, shortened: (§3)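 Male CF no. 1 albino mice (18-25 g) received a single ip dose as a suspension in 0.5% methylcellulose. The read-out was the number of animals showing neurotoxicity (minimal motor impairment) over the number tested.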

Mus musculus [10] = assay: Anticonvulsant activity in CF1 albino mouse assessed as protection against maximal electroshock-induced seizures at 30 mg/kg, ip after 0.5 hrs; assay type: functional, organism-based; set-up: dose 30 mg/kg; procedure, shortened: as §1
Mus musculus [11] = assay: Anticonvulsant activity in CF1 albino mouse assessed as protection against maximal electroshock-induced seizures at 100 mg/kg, ip after 0.5 hrs; assay type: functional, organism-based; set-up: dose 100 mg/kg; procedure, shortened: as §1
Rattus norvegicus [12] = assay: Anticonvulsant activity in albino Sprague-Dawley rat assessed as protection against scMet-induced seizures at 50 mg/kg, po after 1 hr; assay type: functional
Procedure, shortened: (§4)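 Male Sprague-Dawley albino rats (100-150 g) were given the compound orally as a suspension in 0.5% methylcellulose. Seizures were induced by subcutaneous pentylenetetrazol, dissolved in 0.9% saline as a 2.82% solution. The read-out was animals protected over animals tested.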

Rattus norvegicus [13] = assay: Anticonvulsant activity in albino Sprague-Dawley rat assessed as protection against scMet-induced seizures at 50 mg/kg, po after 30 mins; assay type: functional; procedure, shortened: as §4
Mus musculus [14] = assay: Anticonvulsant activity in CF1 albino mouse assessed as protection against scMet-induced seizures at 300 mg/kg, ip after 4 hrs; assay type: functional, organism-based; set-up: dose 300 mg/kg
Procedure, shortened: (§5)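 Adult male CF no. 1 albino mice (18-25 g) dosed intraperitoneally with compound suspended in 0.5% methylcellulose (0.01 mL/g). Convulsant challenge given subcutaneously as a 0.85% pentylenetetrazol solution in 0.9% saline. Read-out is animals protected over animals tested, with neurotoxicity scored in parallel.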

Rattus norvegicus [15] = assay: Anticonvulsant activity in albino Sprague-Dawley rat assessed as protection against scMet-induced seizures at 50 mg/kg, po after 4 hrs; assay type: functional; procedure, shortened: as §4
Rattus norvegicus [16] = assay: Anticonvulsant activity in albino Sprague-Dawley rat assessed as protection against maximal electroshock-induced seizures at 50 mg/kg, po after 2 hrs; assay type: functional; procedure, shortened: as §2
Rattus norvegicus [17] = assay: Anticonvulsant activity in albino Sprague-Dawley rat assessed as protection against maximal electroshock-induced seizures at 50 mg/kg, po after 30 mins; assay type: functional; procedure, shortened: as §2
Mus musculus [18] = assay: Neurotoxicity in CF1 albino mouse at 30 mg/kg, ip after 4 hrs; assay type: toxicity, organism-based; set-up: dose 30 mg/kg, route intraperitoneal; conditions: in vivo; procedure, shortened: as §3
Mus musculus [19] = assay: Neurotoxicity in CF1 albino mouse at 300 mg/kg, ip after 4 hrs; assay type: toxicity, organism-based; set-up: dose 300 mg/kg, route intraperitoneal; conditions: in vivo; procedure, shortened: as §3
Rattus norvegicus [20] = assay: Neurotoxicity in albino Sprague-Dawley rat at 50 mg/kg, po; assay type: toxicity, organism-based; set-up: dose 50 mg/kg, route oral; conditions: in vivo
Procedure, shortened: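 Neurotoxicity was scored in male Sprague-Dawley albino rats (100-150 g) dosed orally with a suspension in 0.5% methylcellulose. The read-out was the fraction of animals showing neurotoxicity (minimal motor impairment).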

Mus musculus [21] = assay: Anticonvulsant activity in CF1 albino mouse assessed as protection against scMet-induced seizures at 30 mg/kg, ip after 4 hrs; assay type: functional, organism-based; set-up: dose 30 mg/kg; procedure, shortened: as §5
Mus musculus [22] = assay: Anticonvulsant activity in CF1 albino mouse assessed as protection against maximal electroshock-induced seizures at 100 mg/kg, ip after 4 hrs; assay type: functional, organism-based; set-up: dose 100 mg/kg; procedure, shortened: as §1
Mus musculus [23] = assay: Anticonvulsant activity in CF1 albino mouse assessed as protection against scMet-induced seizures at 100 mg/kg, ip after 0.5 hrs; assay type: functional, organism-based; set-up: dose 100 mg/kg; procedure, shortened: as §5
Rattus norvegicus [24] = assay: Anticonvulsant activity in albino Sprague-Dawley rat assessed as protection against maximal electroshock-induced seizures at 50 mg/kg, po after 4 hrs; assay type: functional, organism-based; set-up: dose 50 mg/kg; procedure, shortened: as §2
Mus musculus [25] = assay: Anticonvulsant activity in CF1 albino mouse assessed as protection against maximal electroshock-induced seizures at 30 mg/kg, ip after 4 hrs; assay type: functional, organism-based; set-up: dose 30 mg/kg; procedure, shortened: as §1
Mus musculus [26] = assay: Neurotoxicity in CF1 albino mouse at 30 mg/kg, ip after 0.5 hrs; assay type: toxicity, organism-based; set-up: dose 30 mg/kg, route intraperitoneal; conditions: in vivo; procedure, shortened: as §3
Mus musculus [27] = assay: Anticonvulsant activity in CF1 albino mouse assessed as protection against scMet-induced seizures at 30 mg/kg, ip after 0.5 hrs; assay type: functional, organism-based; set-up: dose 30 mg/kg; procedure, shortened: as §5
Mus musculus [28] = assay: Anticonvulsant activity in CF1 albino mouse assessed as protection against maximal electroshock-induced seizures at 300 mg/kg, ip after 4 hrs; assay type: functional, organism-based; set-up: dose 300 mg/kg; procedure, shortened: as §1
Rattus norvegicus [29] = assay: Anticonvulsant activity in albino Sprague-Dawley rat assessed as protection against scMet-induced seizures at 50 mg/kg, po after 2 hrs; assay type: functional; procedure, shortened: as §4
Mus musculus [30] = assay: Anticonvulsant activity in CF1 albino mouse assessed as protection against scMet-induced seizures at 300 mg/kg, ip after 0.5 hrs; assay type: functional, organism-based; set-up: dose 300 mg/kg; procedure, shortened: as §5
Rattus norvegicus [31] = assay: Anticonvulsant activity in albino Sprague-Dawley rat assessed as protection against scMet-induced seizures at 50 mg/kg, po after 15 mins; assay type: functional; procedure, shortened: as §4
Mus musculus [32] = assay: Neurotoxicity in CF1 albino mouse at 100 mg/kg, ip after 4 hrs; assay type: toxicity, organism-based; set-up: dose 100 mg/kg, route intraperitoneal; conditions: in vivo; procedure, shortened: as §3
Mus musculus [33] = assay: Anticonvulsant activity in CF1 albino mouse assessed as protection against scMet-induced seizures at 100 mg/kg, ip after 4 hrs; assay type: functional, organism-based; set-up: dose 100 mg/kg; procedure, shortened: as §5
Mus musculus [34] = assay: Neurotoxicity in CF1 albino mouse at 300 mg/kg, ip after 0.5 hrs; assay type: toxicity, organism-based; set-up: dose 300 mg/kg, route intraperitoneal; conditions: in vivo; procedure, shortened: as §3
Mus musculus [35] = assay: Anticonvulsant activity in ip dosed CF1 albino mouse assessed as protection against 32 mA current-induced seizure by 6Hz psychomotor seizure test; assay type: functional
Procedure, shortened: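 In the 6 Hz psychomotor seizure test, male CF no. 1 albino mice (18-25 g) received the compound ip in 0.5% methylcellulose. Stimulation was at 32 or 44 mA. Doses were varied to give 3-4 points between 0% and 100% protection, and ED50 with 95% confidence interval came from probit analysis.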

Rattus norvegicus [36] = species: Rattus norvegicus; assay: Protective index, ratio of TD50 for albino Sprague-Dawley rat to ED50 for scMet-induced albino Sprague-Dawley rat seizure model; assay type: functional
Procedure, shortened: (§6)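 Protective index is the rat TD50 (minimal motor impairment) divided by the ED50 in the MES or sc pentylenetetrazol test. Male Sprague-Dawley rats were dosed orally in 0.5% methylcellulose, and both values came from probit analysis.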

Rattus norvegicus [37] = species: Rattus norvegicus; assay: Protective index, ratio of TD50 for albino Sprague-Dawley rat to ED50 for maximal electroshock-induced albino Sprague-Dawley rat seizure model; assay type: functional; procedure, shortened: as §6

SMILES	Activity (Rattus norvegicus [6])	Activity (Mus musculus [8])	Activity (Mus musculus [10])	Activity (Mus musculus [11])	Activity (Rattus norvegicus [12])	Activity (Rattus norvegicus [13])	Activity (Mus musculus [14])	Activity (Rattus norvegicus [15])	Activity (Mus musculus [19])	Activity (Rattus norvegicus [20])	Activity (Mus musculus [21])	Activity (Mus musculus [22])	Activity (Mus musculus [23])	Activity (Mus musculus [25])	Activity (Mus musculus [27])	Activity (Mus musculus [28])	Activity (Rattus norvegicus [29])	Activity (Mus musculus [30])	Activity (Mus musculus [32])	Activity (Mus musculus [33])	other results
CCCC(F)(CCC)C(N)=O																					Activity (Mus musculus [1]): inactive; ED50 (Mus musculus [2]): 23 mg/kg; Activity (Mus musculus [3]): Active; Activity (Mus musculus [4]): inactive; PI (Mus musculus [5]): 3.8
CC1(C)C(C)(C)C1(C)C(=O)O	inactive	Toxic	Non-toxic	Non-toxic	inactive	inactive	Non-toxic	25%	Non-toxic	Not Active	Non-toxic	Non-toxic	Non-toxic	Non-toxic	Non-toxic	Non-toxic	inactive	Non-toxic	Non-toxic	Non-toxic	Activity (Rattus norvegicus [7]): inactive; Activity (Mus musculus [9]): Non-toxic; Activity (Rattus norvegicus [16]): inactive; Activity (Rattus norvegicus [17]): inactive; Activity (Mus musculus [18]): Non-toxic; Activity (Rattus norvegicus [24]): inactive; Activity (Mus musculus [26]): Non-toxic; Activity (Rattus norvegicus [31]): inactive
CC1(C)C(C)(C)C1(C)C(N)=O	inactive	Toxic	Non-toxic	Non-toxic	25%	inactive	Non-toxic	inactive	Non-toxic	Not Active	Non-toxic	Non-toxic	Non-toxic	Non-toxic	Non-toxic	Non-toxic	25%	Toxic	Non-toxic	Non-toxic	Activity (Rattus norvegicus [7]): inactive; Activity (Mus musculus [9]): Non-toxic; Activity (Rattus norvegicus [16]): inactive; Activity (Rattus norvegicus [17]): inactive; Activity (Mus musculus [18]): Non-toxic; Activity (Rattus norvegicus [24]): inactive; Activity (Mus musculus [34]): Toxic; Activity (Mus musculus [26]): Non-toxic; Activity (Rattus norvegicus [31]): inactive
CC[C@H](C(N)=O)N1CCCC1=O																					ED50 (Mus musculus [35]): 19 mg/kg
CC1(C)C(C(=O)NC(N)=O)C1(C)C [2,2,3,3-TETRAMETHYLCYCLOPROPANECARBONYLUREA]																					PI (Rattus norvegicus [36]): 5.9; PI (Rattus norvegicus [37]): 18.5
CC1(C)C(C)(C)C1(F)C(=O)O	inactive	Non-toxic	Non-toxic	Non-toxic	inactive	inactive	Non-toxic	inactive	Non-toxic	Not Active	Non-toxic	Non-toxic	Non-toxic	Non-toxic	Non-toxic	Non-toxic	inactive	Toxic	Non-toxic	Non-toxic	Activity (Rattus norvegicus [7]): inactive; Activity (Rattus norvegicus [16]): inactive; Activity (Rattus norvegicus [17]): inactive; Activity (Mus musculus [18]): Non-toxic; Activity (Rattus norvegicus [24]): inactive; Activity (Mus musculus [34]): Toxic; Activity (Mus musculus [26]): Non-toxic
CNC(=O)C1(F)C(C)(C)C1(C)C		Toxic	Non-toxic	Non-toxic	inactive	inactive	Non-toxic	inactive	Non-toxic	100%	Non-toxic	Non-toxic	Toxic	Non-toxic	Non-toxic	Non-toxic	inactive	Non-toxic	Non-toxic	Non-toxic	Activity (Mus musculus [34]): Toxic; Activity (Rattus norvegicus [31]): inactive
